Data set [1] in a line: folding enthalpy; higher = less favourable; fluorescence melt of hairpins on a sequencing array, two-state fit. The settings on record: sodium 0.088 M. The gist of the method: (§1)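 Two-state fits, bootstrapped, provided melting temperature and folding enthalpy from Cy3 fluorescence normalised to pre-quench Cy3 and to control constructs. Library hairpins with annealed Cy3 and quencher oligos were imaged on a sequenced MiSeq flow cell in 50 mM Na-HEPES pH 8.0, 25 mM NaCl, at 2.5 °C intervals up to 60 °C. Four replicates were combined with inverse-variance weighting. A 9.35 °C upward shift was applied to fitted temperatures to match UV melts.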

The nature of data set [2]: melting temperature; fluorescence melt of hairpins on a sequencing array, two-state fit, raised by 9.35 °C to match UV melts. Conditions: sodium 0.088 M. Put shortly: as §1

Turning to GCTAAGCGAAAGCATTGC ((.(.((....)).).)), the folding enthalpy in data set [1] is -19.9 kcal/mol. Besides, the Tm in data set [2] came to 36.2 °C.
As for GCTAAGCGAAAGCCCAGC (((..((....))..))), in data set [1], the folding enthalpy is -16.8 kcal/mol. In data set [2], the Tm was 34.5 °C.
GCTAAGCGAAAGCCTAGC ((((.((....)).)))): in data set [1], the folding enthalpy was -21.9 kcal/mol. In addition, the Tm in data set [2] turned out to be 49.1 °C.
As for GCTAAGCGAAAGCGTAGC ((((.((....)).)))), the folding enthalpy in data set [1] is -20.3 kcal/mol. The Tm in data set [2] amounted to 61.5 °C.
On to GCTAAGCGAAAGCTAGGC ((..(((....)))..)), for which the folding enthalpy in data set [1] was -17.6 kcal/mol. The Tm in data set [2] was 47.4 °C.
Regarding GCTAAGCGAAAGCTTTGC ((.((((....)))).)), the folding enthalpy in data set [1] was -30.6 kcal/mol. The Tm in data set [2] came out at 59.5 °C.
Turning to GCTAAGGGAAACCTTAGC (((((((....))))))), the folding enthalpy in data set [1] was -40.7 kcal/mol. Moreover, in data set [2], the Tm was found to be 59.8 °C.
With GCTAATGAAAATTAGC ((((((....)))))), in data set [1], the folding enthalpy was -31.7 kcal/mol. In data set [2], the Tm amounted to 50 °C.
The matching figures for GCTAATGGAAACGTTAGC (((((.(....).))))): -29.7 kcal/mol and 43.9 °C.
On the same counts, the results for GCTACACGAAAGTGAGC (((.(((....)))))) are -19.2 kcal/mol and 49.4 °C.
On the same counts, the results for GCTACACGAAAGTGCAGC (((.(((....))).))) are -42.1 kcal/mol and 53.1 °C.
For the sequence GCTACCGCGAAAGCGAGC (((..(((....)))))), the folding enthalpy in data set [1] is -11.5 kcal/mol. Further, the Tm in data set [2] amounted to 35.9 °C.
As to GCTACCGGAAACGGTGGC ((.((((....)))).)), the folding enthalpy in data set [1] was -33.8 kcal/mol. In addition, the Tm in data set [2] came out at 60 °C.
The matching figures for GCTACGCGAAAGCAAAGC (((..((....))..))): -13.2 kcal/mol and 44.1 °C.
On the same counts, the results for GCTACGCGAAAGCATTGC ((.(.((....)).).)) are -12.7 kcal/mol and 38.7 °C.
For the sequence GCTACGCGAAAGCCGAGC (((..((....))..))), in data set [1], the folding enthalpy was -15.6 kcal/mol. The Tm in data set [2] is 43.4 °C.
As for GCTACGCGAAAGCCTTGC ((.(.((....)).).)), in data set [1], the folding enthalpy was -9.85 kcal/mol. Further, the Tm in data set [2] amounted to 29.6 °C.
The matching figures for GCTACGCGAAAGCGCAGC (((.(((....))).))): -32.5 kcal/mol and 55.7 °C.
The matching figures for GCTACGCGAAAGCTGAGC (((..((....))..))): -15.2 kcal/mol and 46.2 °C.
With GCTACGCGAAAGCTTGGC ((.(.((....)).).)), the folding enthalpy in data set [1] is -17.4 kcal/mol. Further, the Tm in data set [2] turned out to be 41.1 °C.
On to GCTACGCGAAAGCTTTGC ((.(.((....)).).)), for which the folding enthalpy in data set [1] was -13 kcal/mol. For the same sequence, the Tm in data set [2] stood at 36.7 °C.
On the same counts, the results for GCTACGGAAACGTAGC ((((((....)))))) are -42 kcal/mol and 66.5 °C.
On to GCTACGGGAAACCGCAAC (.(.(((....))).).), for which the folding enthalpy in data set [1] was -9.56 kcal/mol. Besides, in data set [2], the Tm was 24.1 °C.
The matching figures for GCTACGTCGAAAGACAGC (((..(((....)))))): -16.2 kcal/mol and 36.4 °C.
GCTACTGCGAAAGCAAGC (((..(((....)))))): the folding enthalpy in data set [1] is -11.4 kcal/mol. The Tm in data set [2] came out at 34.7 °C.
On the same counts, the results for GCTACTGGAAACAATAGC ((((.((....)).)))) are -18.5 kcal/mol and 31.3 °C.
Regarding GCTACTGGAAACAGTAAC (.(((((....))))).), in data set [1], the folding enthalpy is -16 kcal/mol. Moreover, in data set [2], the Tm worked out at 31.5 °C.
The matching figures for GCTACTGGAAACAGTAGC (((((((....))))))): -44.5 kcal/mol and 64 °C.
GCTACTGGAAACGGTAGC (((((.(....).))))): in data set [1], the folding enthalpy is -37.5 kcal/mol. Further, the Tm in data set [2] came out at 50.2 °C.
On the same counts, the results for GCTAGACGAAAGTCAGC (((.(((....)))))) are -23.1 kcal/mol and 54.2 °C.
The matching figures for GCTAGAGCGAAAGCTAGC (((..(((....)))))): -21.7 kcal/mol and 47.4 °C.
On to GCTAGAGGAAACTCTAAC (.(((((....))))).), for which the folding enthalpy in data set [1] is -9.45 kcal/mol. The Tm in data set [2] was 24.8 °C.
The matching figures for GCTAGCCGAAAGGCAAGC (((.(((....))).))): -27 kcal/mol and 60 °C.
GCTAGCCGAAAGGCAGC (((.(((....)))))): the folding enthalpy in data set [1] was -21.7 kcal/mol. Moreover, the Tm in data set [2] is 58.1 °C.
On the same counts, the results for GCTAGCGAAAGCTAAGC ((((((....))).))) are -22.4 kcal/mol and 54.6 °C.
For GCTAGCGAAAGCTCGAGC ((((((....)))..))), in data set [1], the folding enthalpy was -14.6 kcal/mol. For the same sequence, the Tm in data set [2] worked out at 35.6 °C.
On the same counts, the results for GCTAGCGAAAGCTGTAGC ((((((....)))..))) are -21.3 kcal/mol and 43.1 °C.

The values above are taken from the array DNA melting data of Ke et al. (doi:10.1101/2024.01.08.574731).
